# Experimental data taken from ChEMBL document CHEMBL2384929, “Synthesis and biological evaluation of fluoro analogues of antimitotic phenstatin” (Bioorg Med Chem, 2013).
# What was measured:
# SR [1] = assay: Cytotoxicity against human SR cells assessed as growth inhibition at 10 uM after 48 hrs by SRB assay; type: functional; settings: read-out: GI
# In short: (§1)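 Single-dose NCI 60-cell screen at 10 µM with 48 h exposure and sulforhodamine B read-out. Values are percentage growth per cell line. A summary ratio counts cell lines with 0–50% growth over all cell lines tested.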
# Ovis aries = species: Ovis aries; assay: Inhibition of sheep brain tubulin assembly at 100 uM by DAPI staining-based fluorescence assay
# In short: (§2)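 Tubulin from sheep brain, purified by two assembly–disassembly cycles, at about 2–3 mg/mL in 0.1 M MES, 0.5 mM MgCl2, 1 mM EGTA, 1 mM GTP, pH 6.6. Assembly followed by DAPI fluorescence at 37 °C. Single-point inhibition tested at 100 µM. IC50 is the concentration halving the assembly rate relative to no compound, mean of two experiments, with reference inhibitors run the same day.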
# MDA-MB-435 [2] = assay: Cytotoxicity against human MDA-MB-435 cells assessed as growth inhibition at 10 uM after 48 hrs by SRB assay; type: functional; settings: MDA-MB-435, 48 h, read-out: GI; in short: as §1
# SF-268 = assay: Cytotoxicity against human SF268 cells assessed as growth inhibition after 48 hrs by SRB assay; type: functional; settings: SF-268, 48 h
# In short: (§3)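 Run in the NCI 60 human tumour cell line panel. Cells exposed for 48 h, growth read by sulforhodamine B. Compounds were first screened at a single 10 µM dose, and those meeting preset threshold inhibition criteria went on to the 5-dose screen. GI50 is the molar concentration giving 50% growth inhibition.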
# SW-620 = assay: Cytotoxicity against human SW620 cells assessed as growth inhibition after 48 hrs by SRB assay; type: functional; settings: SW-620, 48 h; in short: as §3
# SR [3] = assay: Cytotoxicity against human SR cells assessed as growth inhibition after 48 hrs by SRB assay; type: functional; in short: as §3
# SK-OV-3 = assay: Cytotoxicity against human SKOV3 cells assessed as growth inhibition after 48 hrs by SRB assay; type: functional; settings: SK-OV-3, 48 h; in short: as §3
# M14 = assay: Cytotoxicity against human M14 cells assessed as growth inhibition after 48 hrs by SRB assay; type: functional; settings: M14, 48 h; in short: as §3
# Hs-578T = assay: Cytotoxicity against human Hs578T cells assessed as growth inhibition after 48 hrs by SRB assay; type: functional; in short: as §3
# NCI/ADR-RES = assay: Cytotoxicity against human NCI/ADR-RES cells assessed as growth inhibition after 48 hrs by SRB assay; type: functional; in short: as §3
# HL-60(TB) = assay: Cytotoxicity against human HL-60(TB) cells assessed as growth inhibition after 48 hrs by SRB assay; type: functional; settings: HL-60, 48 h
# In short: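 NCI 60-human-cancer-cell-line screen; only compounds meeting predetermined threshold inhibition criteria in the single-dose test went on to the 5-dose screen. Cells exposed for 48 h and growth read by sulforhodamine B assay. GI50 is the molar concentration giving 50% growth inhibition of tumour cells.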
# RXF 393 = assay: Cytotoxicity against human RXF393 cells assessed as growth inhibition after 48 hrs by SRB assay; type: functional; settings: RXF 393, 48 h; in short: as §3
# DU-145 = assay: Cytotoxicity against human DU145 cells assessed as growth inhibition after 48 hrs by SRB assay; type: functional; settings: DU-145, 48 h; in short: as §3
# SN12C = assay: Cytotoxicity against human SN12C cells assessed as growth inhibition after 48 hrs by SRB assay; type: functional; in short: as §3
# ACHN = assay: Cytotoxicity against human ACHN cells assessed as growth inhibition after 48 hrs by SRB assay; type: functional; in short: as §3
# SNB-19 = assay: Cytotoxicity against human SNB19 cells assessed as growth inhibition after 48 hrs by SRB assay; type: functional; settings: SNB-19, 48 h; in short: as §3
# OVCAR-3 = assay: Cytotoxicity against human OVCAR3 cells assessed as growth inhibition after 48 hrs by SRB assay; type: functional; settings: OVCAR-3, 48 h; in short: as §3
# BT-549 = assay: Cytotoxicity against human BT549 cells assessed as growth inhibition after 48 hrs by SRB assay; type: functional; settings: BT-549, 48 h; in short: as §3
# NCI-H23 = assay: Cytotoxicity against human NCI-H23 cells assessed as growth inhibition after 48 hrs by SRB assay; type: functional; settings: NCI-H23, 48 h; in short: as §3
# HCT-15 = assay: Cytotoxicity against human HCT15 cells assessed as growth inhibition after 48 hrs by SRB assay; type: functional; settings: HCT-15, 48 h; in short: as §3
# MDA-MB-231 = assay: Cytotoxicity against human MDA-MB-231 cells assessed as growth inhibition after 48 hrs by SRB assay; type: functional; settings: MDA-MB-231, 48 h; in short: as §3
# SF-539 = assay: Cytotoxicity against human SF539 cells assessed as growth inhibition after 48 hrs by SRB assay; type: functional; settings: SF-539, 48 h; in short: as §3
# CCRF-CEM = assay: Cytotoxicity against human CCRF-CEM cells assessed as growth inhibition after 48 hrs by SRB assay; type: functional; in short: as §3
# K562 = assay: Cytotoxicity against human K562 cells assessed as growth inhibition after 48 hrs by SRB assay; type: functional; settings: K562, 48 h; in short: as §3
# NCI-H522 = assay: Cytotoxicity against human NCI-H522 cells assessed as growth inhibition after 48 hrs by SRB assay; type: functional; settings: NCI-H522, 48 h; in short: as §3
# [4] = Inhibition of sheep brain tubulin assembly by DAPI staining-based fluorescence assay; parameters: species or system Ovis aries; in short: as §2
# SNB-75 = assay: Cytotoxicity against human SNB75 cells assessed as growth inhibition after 48 hrs by SRB assay; type: functional; settings: SNB-75, 48 h; in short: as §3
# Malme-3M = assay: Cytotoxicity against human MALME-3M cells assessed as growth inhibition after 48 hrs by SRB assay; type: functional; in short: as §3
# PC-3 = assay: Cytotoxicity against human PC3 cells assessed as growth inhibition after 48 hrs by SRB assay; type: functional; settings: PC-3, 48 h; in short: as §3
# NCI-H460 = assay: Cytotoxicity against human NCI-H460 cells assessed as growth inhibition after 48 hrs by SRB assay; type: functional; settings: NCI-H460, 48 h; in short: as §3
# KM12 = assay: Cytotoxicity against human KM12 cells assessed as growth inhibition after 48 hrs by SRB assay; type: functional; settings: KM12, 48 h; in short: as §3
# MDA-MB-435 [5] = assay: Cytotoxicity against human MDA-MB-435 cells assessed as growth inhibition after 48 hrs by SRB assay; type: functional; settings: MDA-MB-435, 48 h; in short: as §3
Compound,inhibition (Ovis aries) [%],GI50 (SF-268) [nM],GI50 (SW-620) [nM],GI50 (SR [3]) [nM],GI50 (SK-OV-3) [nM],GI50 (Hs-578T) [nM],GI50 (NCI/ADR-RES) [nM],GI50 (HL-60(TB)) [nM],GI50 (RXF 393) [nM],GI50 (DU-145) [nM],GI50 (SN12C) [nM],GI50 (ACHN) [nM],GI50 (SNB-19) [nM],GI50 (OVCAR-3) [nM],GI50 (BT-549) [nM],GI50 (NCI-H23) [nM],GI50 (HCT-15) [nM],GI50 (MDA-MB-231) [nM],GI50 (SF-539) [nM],IC50 [4] [µM],also measured
COc1cc(C(=O)c2cc(OC)c(O)c(OC)c2)c(OC)cc1F,48,,,,,,,,,,,,,,,,,,,,inhibition of growth at 10 µM (SR [1]): 22%; inhibition of growth at 10 µM (MDA-MB-435 [2]): 21%
COc1ccc(C(=O)c2cc(F)c(F)c(OC)c2F)cc1OC(=O)CCl,46,,,,,,,,,,,,,,,,,,,,
C=C(c1ccc(OC)c(O)c1)c1cc(F)c(F)c(OC)c1F,77,75,45,15,94,52,38,23,176,139,209,67,67,217,61,385,45,94,31,42.2,GI50 (M14): 38 nM; GI50 (CCRF-CEM): 37 nM; GI50 (K562): 37 nM; GI50 (NCI-H522): 25 nM; GI50 (SNB-75): 55 nM; GI50 (Malme-3M): 44 nM; GI50 (PC-3): 140 nM; GI50 (NCI-H460): 343 nM; GI50 (KM12): 47 nM; GI50 (MDA-MB-435 [5]): 19 nM
COc1cc(C(=O)c2cc(OC)c(OC)c(OC)c2)c(OC)cc1F,77,748,63,43,213,194,68,203,144,257,602,693,419,45,365,421,55,388,164,24,GI50 (M14): 72 nM; GI50 (CCRF-CEM): 192 nM; GI50 (K562): 46 nM; GI50 (NCI-H522): 102 nM; GI50 (SNB-75): 109 nM; GI50 (Malme-3M): 433 nM; GI50 (PC-3): 207 nM; GI50 (NCI-H460): 115 nM; GI50 (KM12): 50 nM; GI50 (MDA-MB-435 [5]): 25 nM
COc1ccc(C(=O)c2ccc(OC)c(NC(C)=O)c2OC)cc1F,3,,,,,,,,,,,,,,,,,,,,
COc1ccc(C(=O)c2cc(F)c(F)c(OC)c2F)c(OC)c1N,89,6540,2840,961,8370,3780,1670,3690,4510,3910,5810,7900,5470,2090,34100,30700,2980,8550,3590,29.2,GI50 (CCRF-CEM): 3350 nM; GI50 (K562): 1830 nM; GI50 (NCI-H522): 752 nM; GI50 (SNB-75): 1700 nM; GI50 (Malme-3M): 11500 nM; GI50 (PC-3): 10200 nM; GI50 (NCI-H460): 3000 nM; GI50 (KM12): 890 nM; GI50 (MDA-MB-435 [5]): 407 nM
COc1ccc(C(=O)c2cc(OC)c(OC)c(OC)c2N)cc1F,,,,,,,,,,,,,,,,,,,,2,
